Measured values of several laboratories.
Lines come from different studies, so protocols differ.
Target: Proto-oncogene tyrosine-protein kinase ROS (ROS1, Homo sapiens, UniProt P08922)

| SMILES | effect on | mode | method | concentration | quantity | value |
| --- | --- | --- | --- | --- | --- | --- |
| CC(=O)N1CCC(c2ccc(C(=O)NC3=NCCN3)cc2C(F)(F)F)CC1 | cell-free assay |  | competition with immobilised ligand | 1 µM | remaining binding | 99% |
| Cc1cc(NC(=O)c2cccc3cc(-c4cccc5[nH]nc(N)c45)ccc23)ccc1F | enzyme activity | inhibitor |  | 0.1 µM | activity vs control | 111% |
| Nc1ncnc2occ(-c3ccc(NC(=O)Nc4cc(C(F)(F)F)ccc4F)cc3)c12 | cell-free assay |  |  | 20 µM | remaining signal | 4.9% |
| C[S+]([O-])c1ccc(-c2nc(-c3ccncc3)c(-c3ccc(F)cc3)[nH]2)cc1 (stereo not drawn) | cell-free assay |  |  | 0.5 µM | remaining signal | 94.4% |
| CO[C@@H](C)c1c(Nc2ccc([C@@H](N(C)C(=O)C3CCS(=O)(=O)CC3)C(F)(F)F)cc2)cnc2cc(Cl)nn12 | cell-free assay |  | competition with immobilised ligand | 1 µM | remaining binding | 82% |
| CNCc1ccc(-c2cc(-c3nc(-c4ccc(S(=O)(=O)C(C)C)cc4)cnc3N)on2)cc1 | enzyme activity | inhibitor |  | 2 µM | inhibition | 4% |
| Cc1ccc(C(=O)Nc2ccc(CN3CCN(C)CC3)c(C(F)(F)F)c2)cc1C#Cc1cnc2cccnn12 | enzyme activity |  |  | 23.5 nM | remaining activity | 78% |
| COc1cc(Cl)c(C(=O)N[C@@H](CN[C@H]2CC[C@@H](N)CC2)Cc2ccc(C#N)cc2)cc1-c1ccc(CN[C@H](C)c2ccc(C)cc2)o1 | enzyme activity | inhibitor |  | 1 µM | remaining activity | 137% |
| Cc1ccc(Nc2nccc(N(C)c3ccc4c(C)n(C)nc4c3)n2)cc1S(N)(=O)=O | enzyme activity | inhibitor |  | 0.3 µM | inhibition | 3% |
| COc1cc2c(Nc3ccc(Br)cc3F)ncnc2cc1OCC1CCN(C)CC1 | cell-free assay |  |  | 0.5 µM | remaining signal | 76.5% |
| CCOc1cc(-c2nncn2C)ccc1Nc1ncc2cc(C)nc(NCC(C)(C)C)c2n1 | enzyme activity | inhibitor | FRET | 1 µM | inhibition | 31% |
| COc1cc2ncnc(Nc3ccc(Oc4ccccc4)c(C)c3C)c2cc1OC | enzyme activity | inhibitor |  | 1 µM | inhibition | -2% |
| O=C1Nc2ccc(Cl)cc2C1=Cc1cc(Cl)c(O)c(Cl)c1 | cell-free assay |  |  | 0.5 µM | remaining signal | 89.7% |
| O=C1NC(c2ccccn2)Sc2ccccc21 (stereo not drawn) | cell-free assay |  | competition with immobilised ligand | 1 µM | remaining binding | 95% |
| CC(C)(C)c1nc2c(s1)c1nc(N)ncc1c1ccc(NS(=O)(=O)c3c(F)cccc3F)c(F)c12 | enzyme activity | inhibitor | radiometric | 1 µM | remaining activity | 109% |
| C=CC(=O)Nc1cc(Nc2nccc(Nc3cc(Cl)c(F)cc3C(C)(C)O)n2)c(OC)cc1N1CC[C@@H](N(C)C)C1 | enzyme activity | inhibitor |  | 1 µM | inhibition | 51% |
| O=C(Nc1cnn(-c2csc(C(=O)NC3COC3)c2)c1)Nc1c(F)cccc1Cl | enzyme activity | inhibitor |  | 5 µM | remaining activity | 85.5% |
| CNC(=O)Nc1ccc2c(c1)[C@@]1(CC2)OC(=O)N(CC(=O)N(Cc2ccc(F)cc2)[C@@H](C)C(F)(F)F)C1=O | cell-free assay |  | competition with immobilised ligand | 1 µM | remaining binding | 87% |
| Cc1cnc(NC2CCOCC2)nc1-n1cnc(C(=O)NC(CN)c2cc(F)cc(Cl)c2)c1 (stereo not drawn) | enzyme activity | inhibitor | radiometric | 1 µM | remaining activity | 103% |
| CCC(=O)N[C@H]1CC[C@@H](C(=O)N(C)c2ccc(-c3nc4ccccc4o3)cc2)C1 | cell-free assay |  | competition with immobilised ligand | 1 µM | remaining binding | 93% |
| CCN(CC)CCNC(=O)c1c(C)[nH]c(/C=C2\C(=O)Nc3ccc(F)cc32)c1C | enzyme activity | inhibitor |  | 0.3 µM | inhibition | 4% |
| N#Cc1ccc(Nc2ccc3[nH]c(=O)[nH]c3c2)c(Cl)c1 | cell-free assay |  | competition with immobilised ligand | 1 µM | remaining binding | 100% |
| CCN(CC)c1ccc(C2=NNC(=O)CC2C)cc1[N+](=O)[O-] (stereo not drawn) | enzyme activity | inhibitor |  | 10 µM | remaining activity | 106% |
| CCOCCn1cc(C(=O)Nc2ccc(-n3nc(-c4cccnc4)cc3C(F)(F)F)cn2)ccc1=O | cell-free assay |  | competition with immobilised ligand | 1 µM | remaining binding | 100% |
| CC/C(=N\NC(=O)NCc1cccc(O)c1)c1ccc(O)c(C)c1O | enzyme activity | inhibitor |  | 0.1 µM | inhibition | 2.5% |
| O=C1NC(=O)c2cc(Nc3ccc(F)cc3)c(Nc3ccc(F)cc3)cc21 | cell-free assay |  |  | 0.5 µM | remaining signal | 92% |
| Cc1c[nH]c2nccc(Oc3c(F)cc(Nc4cc(Cl)nc(N)n4)cc3F)c12 | cell-free assay |  | competition with immobilised ligand | 0.1 µM | remaining binding | 96% |
